Measured values from different studies.
Target: Serine/threonine-protein kinase Chk2 (CHEK2, Homo sapiens, UniProt O96017)

N[C@H]1CCN(c2nccc(-c3cnn4ncccc34)n2)C1  remaining binding (binding; 1 µM): 98%
C[C@@H](c1ccc(-n2cnc3c(N)ncnc32)cc1)N1CCc2nn(C)c(Cc3ccccc3)c2C1=O  remaining binding (binding, competition with immobilised ligand; 0.1 µM): 100%
Cc1cnn2ncc(-c3ccnc(N(C)C)n3)c2c1  remaining binding (binding; 1 µM): 84%
C[C@@]1(Cc2ccc(C#N)cc2)C(=O)N(c2cc(Cl)cc(Cl)c2)c2ncc(C(=O)NC3(c4nc(C5CCC5)no4)CC3)n21  remaining binding (cell-free assay, competition with immobilised ligand; 1 µM): 100%
Cc1cnc(Nc2ccc(C(=O)N3CCC(N4CCCC4)CC3)cc2)nc1-c1cc2ccccc2s1  remaining binding (binding, competition with immobilised ligand; 1 µM): 100%
CC1CCCN1c1nccc(-c2cnn3ncccc23)n1 (stereo not drawn)  remaining binding (binding; 1 µM): 100%
CO[C@@H](C)c1c(Nc2ccc([C@@H](N(C)C(=O)C3CCS(=O)(=O)CC3)C(F)(F)F)cc2)cnc2cc(Cl)nn12  remaining binding (cell-free assay, competition with immobilised ligand; 1 µM): 100%
CN(C)c1ncc(F)c(-c2cnn3ncccc23)n1  remaining binding (binding; 1 µM): 100%
COc1cnc(Nc2cccc(S(N)(=O)=O)c2)nc1N1CCN(c2ccccc2)CC1  remaining binding (binding, competition with immobilised ligand; 1 µM): 96%
COc1cc(C(=O)N2CCC(N3CCN(C)CC3)CC2)ccc1Nc1ncc2c(n1)N(C)c1ccccc1C(=O)N2C  remaining binding (binding, competition with immobilised ligand; 10 µM): 66%
c1cnn2ncc(-c3ccnc(N4CCC45COC5)n3)c2c1  remaining binding (binding; 1 µM): 77%
FC(F)(F)Oc1cccc(-c2cnc3ccc(-c4ccncc4)nn23)c1  remaining binding (cell-free assay, competition with immobilised ligand; 5 µM): 74%
c1cncc(-c2cccc(Nc3nccc(NC4CCCCC4)n3)c2)c1  remaining binding (binding, competition with immobilised ligand; 10 µM): 97%
O=C(NCCCN1CCOCC1)c1ccc(Nc2ncc(Cl)c(-c3ccc(Cl)s3)n2)cc1  remaining binding (binding, competition with immobilised ligand; 1 µM): 82%
CC(=O)c1c(NS(C)(=O)=O)c2cc(-c3ccc(Cl)cc3)c(-c3ccc(Cl)cc3Cl)nc2n(C)c1=O  remaining binding (cell-free assay, competition with immobilised ligand; 1 µM): 100%
C[C@@H]1CCN(c2nccc(-c3cnn4ncccc34)n2)C1  remaining binding (binding; 1 µM): 71%
Cn1nc(C(=O)NCc2ccc(C(=O)O)cc2)cc1-c1ccc2[nH]ccc2c1  remaining binding (cell-free assay, competition with immobilised ligand; 0.1 µM): 100%
COc1cnc(Nc2cccc(S(N)(=O)=O)c2)nc1N1CCN(c2ccccc2)C(=O)C1  remaining binding (binding, competition with immobilised ligand; 1 µM): 86%
CCS(=O)(=O)c1cc2cc(C[C@@](O)(CC(C)(C)c3ccc(F)cc3C(N)=O)C(F)(F)F)[nH]c2cn1  remaining binding (cell-free assay, competition with immobilised ligand; 1 µM): 84%
CN(C)c1nccc(-c2cnc3ncccn23)n1  remaining binding (binding; 1 µM): 79%
CCC(=N\O)/C(C)=C/c1ccc(F)cc1  remaining binding (cell-free assay, competition with immobilised ligand; 1 µM): 85%
O=C(NCCCN1CCOCC1)c1ccc(Nc2nccc(-c3cc4ccccc4s3)n2)cc1  remaining binding (binding, competition with immobilised ligand; 1 µM): 79%
COc1cccc(CNC(=O)c2nc3scc(COCc4ccc(C(=O)O)cc4)c3c(=O)[nH]2)c1  remaining binding (cell-free assay, competition with immobilised ligand; 1 µM): 92%
O=C(Nc1c[nH]nc1C(=O)NC1CCNCC1)c1cc(F)cc(F)c1  remaining binding (binding, competition with immobilised ligand; 1 µM): 100%
